# Compounds with a hit are over-represented: about 0.85% of the library has one in this group of screens.
# TRPN1 ag: zebrafish TRPN1 (NompC) channel agonism. activation, % at 3 µM. HEK293 zebrafish TRPN1-YFP, Fluo-8 calcium fluorescence; 100% = response to 87 µM carbachol. actives 0.18% (n = 220,000);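 active means activation above its plate's cutoff, the mean activation of test wells on that plate plus 3 SD, cut at about 19% in these data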;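 further: 0% = DMSO alone and 100% = 87 µM carbachol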
#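 Material: zebrafish TRPN1-YFP in HEK293 cells; Doses: single test compound dose, 3 µM nominal, 0.3% DMSO; Timing: dye loading 1 h at 37 °C, then 30 min room temperature; Technique: intracellular calcium fluorescence with Fluo-8; Benchmarks: high carbachol 87 µM, low DMSO alone.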
# TRPML3 ag: agonists of human TRPML3 channel; HEK293 TRPML3-YFP, Fluo-8 calcium fluorescence; 100% = the carbachol control signal; actives 0.29% (n = 220,000); Q8TDD5; activation, % at 3 µM;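 active means activation above its plate's cutoff, the mean activation of the plate's test wells plus 3 SD, cut at about 12% in these data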;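 further: 0% = DMSO only wells and 100% = carbachol wells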
#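 Test system: HEK293 cells stably carrying human TRPML3-YFP; Doses: single dose, 3 µM final nominal compound, 0.3% DMSO final; Schedule: dye loading 1 h 37 °C then 30 min ambient, 125 s read; Technique: Fluo-8 calcium fluorescence; Benchmarks: high control carbachol 87 µM, low control DMSO.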
# CRFBP-R2 agonist: agonists of human CRF-binding protein/CRF-R2 receptor complex; AID 588473; actives 0.46% (n = 350,000); HEK293 CRF-R2/CRF-BP, calcium dye fluorescence (FLIPR); percent of saturating CRF peptide response; activation, % at 13.2 µM;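 active means activation of at least 50%, plus an integration ratio under a set limit after plate pattern correction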;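 further: plate controls were neutral control wells without compound for no effect and CRF at EC100 for full effect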
# V1R ag counter: activates human V1a receptor in oxytocin agonist counter-screen. P37288. CHO-V1R cells, Fluo-8 calcium fluorescence, agonist mode; 0% DMSO, 100% 3 nM vasopressin. activation, % at 3 µM. actives 0.25% (n = 320,000);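 active means activation above the mean activation of all tested compounds plus 3 SD, per screening run, cut at about 20% in these data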;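 further: signal is peak over basal fluorescence ratio across a 100 second FLIPR read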
# OXTR ag: human OXTR agonism; actives 0.32% (n = 320,000); P30559; CHO-OTR cells, Fluo-8 calcium fluorescence; normalized: DMSO 0%, oxytocin 100%; activation, % at 3 µM; AID 2435;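 active means activation above the mean of all tested compounds plus 3 SD, cutoff set per screening run, cut at about 20% in these data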;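 further: peak over basal fluorescence ratio from a 100 s FLIPR kinetic read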
# Target sequence (P30559 whole entry, looked up): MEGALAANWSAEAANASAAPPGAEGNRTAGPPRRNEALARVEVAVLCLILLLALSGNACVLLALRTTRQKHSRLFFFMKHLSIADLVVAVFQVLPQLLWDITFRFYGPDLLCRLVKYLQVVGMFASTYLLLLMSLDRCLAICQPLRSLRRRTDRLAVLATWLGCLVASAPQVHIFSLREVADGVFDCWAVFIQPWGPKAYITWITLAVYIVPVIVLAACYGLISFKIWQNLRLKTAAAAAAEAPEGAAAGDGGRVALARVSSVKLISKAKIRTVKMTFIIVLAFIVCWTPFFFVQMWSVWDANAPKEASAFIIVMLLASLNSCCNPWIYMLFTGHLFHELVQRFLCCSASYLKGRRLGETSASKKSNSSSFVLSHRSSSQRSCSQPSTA
# OXTR potentiate: human OXTR potentiation. P30559. CHO-OTR cells, Fluo-8 calcium fluorescence, potentiator mode; 0% = oxytocin EC15, 100% = EC100. activation, % at 3 µM. actives 0.061% (n = 320,000). AID 2445;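 active means activation above that plate's cutoff, the mean activation of tested compounds plus 3 SD, cut at about 6.6% in these data, passing the limit was not always enough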;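 further: 100% uses oxytocin at 75 nM as the full agonist control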
#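 Replication – single well per compound, singlicate · Assay system – CHO cell line stably expressing human OTR · Timing – 6 min pre-incubation, 100 s read · Measure – normalized max/min fluorescence ratio, % activation · Doses – 3.0 µM, one dose · Detection – Fluo-8 calcium dye fluorescence · Probe or stimulus – oxytocin near EC15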
# * marks the source's active call; other numbers are inactive results; nt = no result shown.
SMILES,TRPN1 ag,TRPML3 ag,CRFBP-R2 agonist,V1R ag counter,OXTR ag,OXTR potentiate
O=C(O)c1ccc(OCC(O)Cn2c3ccccc3c3ccccc32)cc1 (configuration not stated),0.9,1.1,-0.2,43.6*,21.6*,-8.1
O=C(Nc1ccc(Cl)cc1)Nc1ccc(N2CCOCC2)cc1,2.7,0.7,0.1,3.0,2.0,-14.1
O=C1C=C(c2ccccc2C(F)(F)F)C[C@@H](c2ccc3c(c2)OCO3)C1,nt,nt,1.3,0.6,-0.6,-5.8
Cc1cc(F)ccc1S(=O)(=O)N1CCCCC1CCNC(=O)C(=O)NCc1ccccn1 (configuration not stated),nt,nt,-1.3,-1.2,-2.6,-2.4
CCOC(=O)c1c(-c2ccccc2)csc1NC(=O)/C(C#N)=C/c1ccc(O)c(OC)c1,1.0,0.8,198.1*,1.0,2.4,2.8
COc1ccc(OC)c(/C=C2\N=C(c3ccccc3)OC2=O)c1,nt,nt,103.7*,0.6,1.9,0.6
COc1ccccc1C(C)NC(=O)c1ccc(S(=O)(=O)NCc2ccco2)cc1 (configuration not stated),nt,nt,0.7,0.8,0.5,-2.5
CC(OC(=O)c1c2c(nc3ccccc13)/C(=C\c1ccc3c(c1)OCO3)CCC2)C(=O)Nc1ccc(S(N)(=O)=O)cc1 (configuration not stated),27.9*,21.7*,314.4*,nt,nt,nt
CCN(CC)c1ccc(/C=C/C(=O)c2ccc(Br)cc2)cc1,55.8*,58.9*,325.5*,153.8*,142.9*,-7.4
COc1cc(OC)c(C(=O)OCC(=O)NC23CC4CC(CC(C4)C2)C3)cc1OC,nt,nt,-0.8,-0.1,-1.7,-6.4
COc1ccccc1NC(=O)/C(C#N)=C/c1ccncc1,nt,nt,-2.4,0.1,0.5,-7.9
COc1cc(C2C(C#N)=C(N)Oc3cc(N(C)C)ccc32)cc2c1OCO2 (configuration not stated),2.2,1.8,157.8*,6.5,4.2,-11.8
Cc1ccc(S(=O)(=O)c2cc3c(=O)n4ccccc4nc3n(Cc3ccco3)c2=N)cc1C,-0.1,0.8,78.6*,-1.0,-1.5,-6.8
CCn1c(SCC(=O)Nc2nccs2)nnc1-c1cccnc1,nt,nt,1.4,0.3,0.3,-5.5
O=C(CN1CCCCCC1)NN(Cc1ccccc1)c1ccccc1,-1.2,-0.9,-0.7,-0.9,-0.1,-5.2
O=c1ccc2[n+]([O-])c3ccc(O)cc3oc-2c1,48.1*,26.9*,7.7,nt,nt,nt
CN(C)c1ccc(/C=C2\C(=N)N3N=C(CC(=O)N4CCCCC4)SC3=NC2=O)cc1,nt,nt,55.1*,8.1,7.0,-7.1
COc1cc(C2C(C#N)=C(N)Oc3cc(O)ccc32)cc2c1OCO2 (configuration not stated),1.0,0.5,10.2,-0.3,1.2,-3.1
COC(=O)c1ccc(NC(=O)Nc2cccc(F)c2)cc1,19.4*,9.7,21.4,13.5,13.0,-15.5
Nc1c(C(=O)c2ccccc2)sc2nsc(SCCN3CCOCC3)c12,8.2,3.6,69.1*,49.4*,48.5*,-21.7
O=C(Cc1c(F)cccc1Cl)Nc1cc(S(=O)(=O)N2CCOCC2)ccc1N1CCOCC1,nt,nt,-0.1,nt,nt,nt
O=C(N/N=C/c1cc(Cl)cc([N+](=O)[O-])c1O)c1cccc(S(=O)(=O)N2CCOCC2)c1,nt,nt,-1.9,nt,nt,nt
COc1cc(C)nc(N(Cc2ccccc2)S(=O)(=O)c2ccccc2)n1,0.4,6.8,2.4,-0.7,-1.7,-13.9
C=C(c1ccccc1O)n1ccnc1,nt,nt,-0.7,2.0,1.1,-15.1
Clc1ccc(-c2nnc3sc(-c4ccc(Br)o4)nn23)c(Cl)c1,1.1,1.1,-1.1,-0.7,-1.1,-4.6
SMILES,TRPN1 ag,TRPML3 ag,CRFBP-R2 agonist,V1R ag counter,OXTR ag,OXTR potentiate
O=c1oc2c(O)cccc2cc1-c1nc2ccccc2[nH]1,nt,nt,183.6*,nt,nt,nt
O=C(CCc1ccccc1)NNC(=S)NCCc1ccccc1,nt,nt,1.5,0.1,-1.0,-6.7
CC1=NOC(=O)/C1=C\c1ccc(-c2cc(Cl)ccc2Cl)o1,0.7,0.4,116.5*,-0.6,-1.4,-8.7
COC(=O)c1sc(-c2ccc(Cl)cc2)cc1NC(=O)/C=C/C(=O)O,1.6,0.4,-0.4,15.4,21.8*,-17.4
O=C(CNCc1ccc(Cl)cc1)Nc1ccc(C(=O)N2CCCCC2)cc1,nt,nt,4.0,5.1,4.8,-1.8
CCN(CC)c1ccc2cc(C(=O)NNC(=O)c3ccc(S(=O)(=O)N4CCCCC4)cc3)c(=O)oc2c1,0.4,-0.1,266.2*,-0.1,0.4,-6.0
COc1ccc(NC(=O)c2cc3ccccc3oc2=O)c(OC)c1,nt,nt,-0.7,0.0,-0.8,-13.8
CCn1c(C)c(C(C)=O)c(N2CCN(c3ccccc3)CC2)nc1=S,-0.3,1.4,60.0*,0.5,0.5,-3.6
COC(=O)Cn1cc(/C=C/c2cc[n+](C)cc2)c2ccccc21,nt,nt,51.2*,3.3,1.6,-0.7
CCN1/C(=C2\SC(=S)N(Cc3ccccc3)C2=O)Sc2ccccc21,1.8,1.2,51.3*,0.8,0.4,3.2
CC(=O)c1c(C)[nH]c(C(=O)Nc2cccc(C)n2)c1C,nt,nt,-0.5,0.0,0.0,-5.2
C#CCN1C(=O)S/C(=C/C=C/c2ccc(N(C)C)cc2)C1=O,10.0,4.1,85.2*,23.6*,35.3*,-11.6
CC1=CC(C)(C)N(C(=O)CSc2nnc(C)s2)c2ccc(C)cc21,-1.3,-0.8,-1.5,-0.6,-2.2,-1.4
C/C=C(\C)C(=O)OC1CC(C)(C)C[C@H]2C3=CC[C@@H]4[C@@]5(C)CCC(O[C@@H]6O[C@@H](C(=O)O)[C@@H](O)C(O[C@@H]7OC[C@H](O)[C@@H](O)[C@@H]7O[C@@H]7OC(CO)C(O)[C@@H](O)[C@@H]7O)C6O[C@@H]6OC(CO)C(O)C(O)C6O)[C@@](C)(CO)[C@@H]5CC[C@]4(C)[C@]3(C)CC(O)[C@@]12CO (some centres not stated),nt,nt,78.2*,0.8,2.1,-3.7
Cc1ccc(S(=O)(=O)N(C)CC(=O)NCCCc2ccccc2)cc1,nt,nt,61.4*,-0.4,-0.4,3.8
O=c1oc2c(CN3CCN(CCO)CC3)c(O)ccc2cc1-c1ccccn1,1.1,1.0,70.9*,-0.2,1.5,0.0
COc1cc(-c2nnc(SCc3cc(=O)oc4cc(O)c(O)cc34)o2)cc(OC)c1OC,-0.4,0.8,-1.4,-1.6,-2.1,-0.2
CCCCN1C(=O)C2(OCCCO2)c2cccc(C)c21,nt,nt,-1.3,-1.0,-2.3,-9.9
CC(Oc1ccc(Br)cc1)C(=O)Nc1ccc(S(=O)(=O)N(C)C2CCN(C)CC2)cc1 (configuration not stated),nt,nt,95.8*,47.4*,63.9*,-21.7
CCOC(=O)Cn1c(COc2ccccc2OC)[n+](C)c2ccccc21,nt,nt,-0.7,-1.8,0.0,2.9
COC(=O)c1c(NS(=O)(=O)Cc2ccccc2)sc2c1CCCC2,-1.0,0.2,-0.7,-0.8,-2.2,-3.1
COCC1CCN(Cc2nc(-c3ccc4c(c3)OCO4)no2)C1 (configuration not stated),0.9,0.4,202.7*,-0.5,0.1,-0.1
O=C(O)CN1C(=O)/C(=C\c2cn(CC(=O)N3CCOCC3)c3ccccc23)SC1=S,5.1,2.4,69.3*,4.1,3.9,-5.6
CC(C)OC(=O)c1c(NS(=O)(=O)c2ccccc2)sc2c1CCCC2,-1.0,0.0,76.4*,7.1,11.1,-11.8
CCN(CC(=O)Nc1ccccc1OC)C(=O)CN1C(=O)NC(C)(c2ccc3ccccc3c2)C1=O (configuration not stated),nt,nt,-2.5,nt,nt,nt

# Screening data (PubChem)
